Measurements reported in ChEMBL document CHEMBL4382255, “Design, synthesis and activity of Mnk1 and Mnk2 selective inhibitors containing thieno[2,3-d]pyrimidine scaffold” (Eur J Med Chem, 2019).
Active and inactive are the calls of the source. Unless noted, the rule behind the calls is not given here.

How the values were obtained:
Mus musculus [1] = organism: Mus musculus; experiment: Inhibition of MNK in mouse 3T3L1 cells assessed as reduction of eIF4E phosphorylation at 3 uM after 2 hrs by Western blot analysis; type: cell-based
How it was run: (§1)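 Mouse 3T3-L1 pre-adipocytes (DMEM high glucose, 10% heat-inactivated FBS, 37 °C, 5% CO₂) treated 2 h with compounds at 3 μM or lower concentrations down to 0.1 μM final; DMSO vehicle 0.03-0.05% final. RIPA lysates cleared, equal protein resolved by SDS-PAGE, immunoblotted for P-eIF4E and total eIF4E, fluorescent secondary detection.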

3T3-L1 = experiment: Effect on total eIF4E protein level in mouse 3T3L1 cells at 3 uM after 2 hrs by Western blot analysis; type: ADME, cell-based; conditions: 3t3-l1, 2 h; how it was run: as §1
Mus musculus [2] = organism: Mus musculus; experiment: Inhibition of MNK in mouse 3T3L1 cells assessed as reduction of eIF4E phosphorylation at 0.1 uM after 2 hrs by Western blot analysis; type: cell-based; how it was run: as §1
[3] = biological target: Mitogen-activated protein kinase 1 and 3 (ERK2 and ERK1) (Mus musculus) (UniProt P63085+Q63844); experiment: Inhibition of ERK1/2 phosphorylation at Thr202/Tyr204 residues in mouse 3T3L1 cells at 0.1 to 5 uM after 2 hrs by Western blot analysis; type: cell-based
Sequence of Mitogen-activated protein kinase 1 and 3 (ERK2 and ERK1) (Mus musculus) (P63085 whole entry, looked up): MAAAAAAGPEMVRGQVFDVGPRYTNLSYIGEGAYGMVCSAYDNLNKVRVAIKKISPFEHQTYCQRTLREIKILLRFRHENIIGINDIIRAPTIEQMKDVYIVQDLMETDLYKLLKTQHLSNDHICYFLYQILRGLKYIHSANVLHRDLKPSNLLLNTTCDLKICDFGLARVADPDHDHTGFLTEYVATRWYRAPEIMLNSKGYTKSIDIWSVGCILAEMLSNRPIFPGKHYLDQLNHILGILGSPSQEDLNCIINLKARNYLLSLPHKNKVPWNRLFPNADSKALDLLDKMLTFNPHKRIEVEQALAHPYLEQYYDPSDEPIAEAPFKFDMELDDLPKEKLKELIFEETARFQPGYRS
Sequence of Mitogen-activated protein kinase 1 and 3 (ERK2 and ERK1) (Mus musculus) (Q63844 whole entry, looked up): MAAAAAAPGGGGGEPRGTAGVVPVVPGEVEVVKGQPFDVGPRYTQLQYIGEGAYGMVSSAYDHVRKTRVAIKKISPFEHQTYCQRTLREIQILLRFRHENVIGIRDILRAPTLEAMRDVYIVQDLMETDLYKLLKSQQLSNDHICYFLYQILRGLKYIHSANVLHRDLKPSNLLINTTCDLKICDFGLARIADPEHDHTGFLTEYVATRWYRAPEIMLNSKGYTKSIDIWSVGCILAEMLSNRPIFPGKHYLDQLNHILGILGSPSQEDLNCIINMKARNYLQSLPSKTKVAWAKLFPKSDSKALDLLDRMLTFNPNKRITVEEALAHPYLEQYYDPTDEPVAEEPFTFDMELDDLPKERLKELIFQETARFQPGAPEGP
How it was run: (§2)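 3T3-L1 cells treated 2 h with inhibitor at indicated concentrations (DMSO <0.05% v/v). RIPA lysates, equal protein by Bradford, SDS-PAGE and western blot with phospho-specific antibodies (ERK, RSK, PKB Ser473, 4E-BP1, rpS6); fluorescent secondary imaging. Quantified from three independent experiments, SEM error bars.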

[4] = biological target: MAP kinase-interacting serine/threonine-protein kinase 2 (Mus musculus) (UniProt Q8CDB0); experiment: Inhibition of MNK2 in MNK1-knockout C57BL/6J mouse embryonic fibroblasts assessed as decrease in eIF4E phosphorylation at 0.003 to 0.03 uM after 2 hrs by Western blot analysis
Sequence of MAP kinase-interacting serine/threonine-protein kinase 2 (Mus musculus) (Q8CDB0 whole entry): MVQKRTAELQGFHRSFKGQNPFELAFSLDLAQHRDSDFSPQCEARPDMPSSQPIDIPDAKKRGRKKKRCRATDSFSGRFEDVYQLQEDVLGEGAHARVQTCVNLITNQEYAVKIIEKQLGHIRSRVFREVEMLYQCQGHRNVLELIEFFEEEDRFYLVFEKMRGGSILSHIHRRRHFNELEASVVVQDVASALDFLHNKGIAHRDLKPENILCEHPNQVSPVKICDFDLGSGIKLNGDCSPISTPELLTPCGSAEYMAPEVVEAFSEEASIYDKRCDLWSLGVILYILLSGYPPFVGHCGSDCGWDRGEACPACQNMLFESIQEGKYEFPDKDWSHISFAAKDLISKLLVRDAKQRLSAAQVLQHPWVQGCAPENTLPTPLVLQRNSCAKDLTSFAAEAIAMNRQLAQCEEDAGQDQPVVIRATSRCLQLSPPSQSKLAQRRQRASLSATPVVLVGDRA
How it was run: (§3)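 MEFs from E13.5 C57BL/6J embryos, wild-type, MNK1-KO or MNK2-KO (DMEM, 10% FBS), treated 2 h with inhibitor at indicated concentrations, including a lower-concentration series in MNK1-KO cells; CGP57380 at 50 μM as reference. Lysates analysed by SDS-PAGE/western blot for P-eIF4E; quantified from three independent experiments, SEM.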

Mus musculus [5] = organism: Mus musculus; experiment: Inhibition of ERK signalling in mouse 3T3L1 cells assessed as reduction in RSK phosphorylation at […] residue at 0.1 to 5 uM after 2 hrs by Western blot analysis; type: cell-based; how it was run: as §2
[6] = biological target: MAP kinase-interacting serine/threonine-protein kinase 2 (Homo sapiens) (UniProt Q9HBH9); experiment: Inhibition of GST-fused MNK2a (unknown origin) expressed in HEK293 cells using eIF4E as substrate after 30 mins by Western blot analysis; type: cell-based
Sequence of MAP kinase-interacting serine/threonine-protein kinase 2 (Homo sapiens) (Q9HBH9 whole entry, looked up, the tested form may be a part): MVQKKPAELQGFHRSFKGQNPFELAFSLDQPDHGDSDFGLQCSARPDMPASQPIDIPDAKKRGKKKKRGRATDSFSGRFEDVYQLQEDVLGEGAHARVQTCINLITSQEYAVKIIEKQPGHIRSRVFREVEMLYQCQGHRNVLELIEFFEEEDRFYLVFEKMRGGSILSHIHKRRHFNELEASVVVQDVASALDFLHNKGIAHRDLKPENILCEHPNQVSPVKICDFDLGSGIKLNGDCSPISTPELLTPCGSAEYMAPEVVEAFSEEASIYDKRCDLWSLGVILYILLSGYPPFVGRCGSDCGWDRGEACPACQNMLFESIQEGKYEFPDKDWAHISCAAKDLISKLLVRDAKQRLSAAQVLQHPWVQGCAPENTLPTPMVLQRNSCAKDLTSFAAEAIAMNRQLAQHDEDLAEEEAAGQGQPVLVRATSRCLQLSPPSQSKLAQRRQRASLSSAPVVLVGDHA
How it was run: (§4)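 GST-MNK1a or GST-MNK2a expressed in transfected HEK293 cells, purified by glutathione pull-down. Incubated in 25 mM Tris-HCl pH 7.5, 50 mM KCl, 2 mM MgCl₂ with 20 µM ATP and 65 ng E. coli-expressed eIF4E, 30 °C, 30 min, ± inhibitor. Stopped with sample buffer; immunoblotted for P-eIF4E Ser209, eIF4E and GST. Conditions pre-set within linear range.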

[7] = biological target: MAP kinase-interacting serine/threonine-protein kinase 1 (Mus musculus) (UniProt O08605); experiment: Inhibition of MNK1 in MNK2-knockout C57BL/6J mouse embryonic fibroblasts assessed as decrease in eIF4E phosphorylation at 0.3 to 5 uM after 2 hrs by Western blot analysis; how it was run: as §3
Sequence of MAP kinase-interacting serine/threonine-protein kinase 1 (Mus musculus) (O08605 whole entry, the tested form may be a part): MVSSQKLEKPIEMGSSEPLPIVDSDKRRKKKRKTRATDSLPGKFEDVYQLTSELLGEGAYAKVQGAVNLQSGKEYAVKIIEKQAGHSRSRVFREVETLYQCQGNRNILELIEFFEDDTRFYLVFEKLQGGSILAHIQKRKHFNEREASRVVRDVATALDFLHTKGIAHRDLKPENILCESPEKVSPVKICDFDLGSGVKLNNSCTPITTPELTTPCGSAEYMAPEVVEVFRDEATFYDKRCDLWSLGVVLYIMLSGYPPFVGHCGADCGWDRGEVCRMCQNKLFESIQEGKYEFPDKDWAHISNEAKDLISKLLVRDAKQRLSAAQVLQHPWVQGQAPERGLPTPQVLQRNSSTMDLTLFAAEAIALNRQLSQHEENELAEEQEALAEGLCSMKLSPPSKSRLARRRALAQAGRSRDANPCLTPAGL

[8] = biological target: MAP kinase-interacting serine/threonine-protein kinase 1 (Mus musculus) (UniProt O08605); experiment: Inhibition of MNK1 in C57BL/6J mouse embryonic fibroblasts assessed as decrease in eIF4E phosphorylation at 5 uM after 2 hrs by Western blot analysis; how it was run: as §3
[9] = biological target: MAP kinase-interacting serine/threonine-protein kinase 1 (Homo sapiens) (UniProt Q9BUB5); experiment: Inhibition of GST-fused MNK1a (unknown origin) expressed in HEK293 cells using eIF4E as substrate after 30 mins by Western blot analysis; type: cell-based; how it was run: as §4
Sequence of MAP kinase-interacting serine/threonine-protein kinase 1 (Homo sapiens) (Q9BUB5 whole entry, looked up, the tested form may be a part): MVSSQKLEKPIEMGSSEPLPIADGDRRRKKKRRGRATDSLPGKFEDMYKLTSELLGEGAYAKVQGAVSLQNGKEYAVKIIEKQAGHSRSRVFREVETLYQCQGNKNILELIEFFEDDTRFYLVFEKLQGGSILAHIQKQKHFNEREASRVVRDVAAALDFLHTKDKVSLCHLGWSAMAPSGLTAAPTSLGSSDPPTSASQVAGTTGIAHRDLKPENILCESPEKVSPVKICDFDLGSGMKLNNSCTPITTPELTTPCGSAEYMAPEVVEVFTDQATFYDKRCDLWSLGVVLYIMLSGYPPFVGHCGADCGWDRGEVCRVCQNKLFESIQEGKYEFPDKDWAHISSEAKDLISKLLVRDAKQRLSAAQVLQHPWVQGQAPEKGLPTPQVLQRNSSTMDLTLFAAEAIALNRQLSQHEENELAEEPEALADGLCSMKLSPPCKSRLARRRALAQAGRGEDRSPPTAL

[10] = biological target: MAP kinase-interacting serine/threonine-protein kinase 1 (Mus musculus) (UniProt O08605); experiment: Inhibition of MNK1 in C57BL/6J mouse embryonic fibroblasts assessed as decrease in eIF4E phosphorylation at 0.1 to 0.3 uM after 2 hrs by Western blot analysis relative to control; how it was run: as §3
Mus musculus [11] = organism: Mus musculus; experiment: Inhibition of mTORC1 in mouse 3T3L1 cells assessed as reduction in 4EBP1 at Ser65 residue phosphorylation at 0.1 to 5 uM after 2 hrs by Western blot analysis; type: cell-based; how it was run: as §2
MDA-MB-231 = experiment: Antimigratory activity against human MDA-MB-231 cells after 24 hrs by DAPI staining-based Transwell assay; type: functional, cell-based
How it was run: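 MDA-MB-231 cells pre-treated with inhibitor 60 min, then 3 x 10⁵ cells seeded into 8 μm-pore Transwell inserts pre-coated with 10 μg/ml collagen (collagen as attractant). After 24 h, migrated cells in bottom well stained with DAPI, imaged at ×10 and counted. Triplicate assays, mean ± SEM.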

[12] = biological target: T1, MAP kinase-interacting serine/threonine-protein kinase 1/2 (Homo sapiens) (UniProt Q9HBH9+Q9BUB5); experiment: Inhibition of MNK in human MDA-MB-231 cells assessed as decrease in eIF4E phosphorylation at 3 uM up to 72 hrs by Western blot analysis; type: cell-based
How it was run: (§5)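 MDA-MB-231 cells treated with inhibitor at indicated concentrations for 2 h, or at 3 μM for times up to 72 h (DMSO vehicle <0.05%). Cells lysed in RIPA buffer; supernatants analysed by SDS-PAGE and western blot for P-eIF4E and total eIF4E. CGP57380 at 30 μM as reference.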

[13] = biological target: T1, MAP kinase-interacting serine/threonine-protein kinase 1/2 (Homo sapiens); experiment: Inhibition of MNK in human MDA-MB-231 cells assessed as decrease in eIF4E phosphorylation at 1 uM after 2 hrs by Western blot analysis; type: cell-based; how it was run: as §5
[14] = biological target: MAP kinase-interacting serine/threonine-protein kinase 2 (Mus musculus) (UniProt Q8CDB0); experiment: Inhibition of MNK2 in MNK1-knockout C57BL/6J mouse embryonic fibroblasts assessed as decrease in eIF4E phosphorylation at 0.5 uM after 2 hrs by Western blot analysis; how it was run: as §3
Mus musculus [15] = organism: Mus musculus; experiment: Inhibition of mTORC2 in mouse 3T3L1 cells assessed as reduction in PKB phosphorylation at Ser473 residue at 0.1 to 5 uM after 2 hrs by Western blot analysis; type: cell-based; how it was run: as §2
[16] = biological target: MAP kinase-interacting serine/threonine-protein kinase 2 (Mus musculus) (UniProt Q8CDB0); experiment: Inhibition of MNK2 in C57BL/6J mouse embryonic fibroblasts assessed as decrease in eIF4E phosphorylation at 5 uM after 2 hrs by Western blot analysis; how it was run: as §3
Mus musculus [17] = organism: Mus musculus; experiment: Inhibition of mTORC1 in mouse 3T3L1 cells assessed as reduction in rpS6 phosphorylation at Ser240/244 residues at 0.1 to 5 uM after 2 hrs by Western blot analysis; type: cell-based; how it was run: as §2

| Compound | MNK inhibition (active/not active) (Mus musculus [1]) | Activity (3T3-L1) | also measured |
| --- | --- | --- | --- |
| COc1cc(F)ccc1Nc1ncnc2sc(C(=O)NCCCN3CCCC3)c(C)c12 | Active | Non-Toxic |  |
| Cc1c(C(=O)OCCCO)sc2ncnc(Nc3ccc(F)cc3OC(C)C)c12 | Active | Non-Toxic |  |
| COc1cc(F)ccc1Nc1ncnc2sc(C(=O)NCCCO)c(C)c12 | Active | Non-Toxic |  |
| Cc1c(C(=O)OCCO)sc2ncnc(Nc3ccc(F)cc3OC(C)C)c12 | Active |  |  |
| COc1cc(F)ccc1Nc1ncnc2sc(C(=O)NCCc3ccncc3)c(C)c12 | Active | Non-Toxic |  |
| COc1cc(F)ccc1Nc1ncnc2sc(C(=O)NCCCN(C)C)c(C)c12 | inactive |  |  |
| COc1cc(F)ccc1Nc1ncnc2sc(C(=O)NCC(C)(C)CN(C)C)c(C)c12 |  | Non-Toxic |  |
| Cc1c(C(=O)OCCc2ccccc2)sc2ncnc(Nc3ccc(F)cc3OC(C)C)c12 | Active | Non-Toxic |  |
| Cc1c(C(=O)N2CCCCC2)sc2ncnc(Nc3ccc(F)cc3OC(C)C)c12 | Active | Non-Toxic |  |
| COc1cc(F)ccc1Nc1ncnc2sc(C(=O)OCCO)c(C)c12 |  | Non-Toxic |  |
| Cc1c(C(=O)N2CCN(C)CC2)sc2ncnc(Nc3ccc(F)cc3OC(C)C)c12 | Active | Non-Toxic |  |
| COc1cc(F)ccc1Nc1ncnc2sc(C(=O)N3CCN(C)CC3)c(C)c12 | Active | Non-Toxic |  |
| COc1cc(F)ccc1Nc1ncnc2sc(C(=O)NCCCN3CCOCC3)c(C)c12 | Active | Non-Toxic |  |
| Cc1c(C(=O)NCCc2c[nH]cn2)sc2ncnc(Nc3ccc(F)cc3OC(C)C)c12 | Active | Non-Toxic | inhibition of eIF4E phosphorylation (active/not active) (Mus musculus [2]): inactive |
| Cc1c(C(=O)N2CCCC2)sc2ncnc(Nc3ccc(F)cc3OC(C)C)c12 | Active | Non-Toxic |  |
| COc1cc(F)ccc1Nc1ncnc2sc(C(=O)N3CCCC3)c(C)c12 | Active | Non-Toxic |  |
| Cc1c(C(=O)NCCCO)sc2ncnc(Nc3ccc(F)cc3OC(C)C)c12 | Active |  |  |
| COc1cc(F)ccc1Nc1ncnc2sc(C(=O)N3CCCCC3)c(C)c12 | Active | Non-Toxic |  |
| COc1cc(F)ccc1Nc1ncnc2sc(C(=O)N3CCOCC3)c(C)c12 | Active | Non-Toxic |  |
| Cc1c(C(=O)N2CCOCC2)sc2ncnc(Nc3ccc(F)cc3OC(C)C)c12 | Active | Non-Toxic |  |
| Cc1c(C(=O)NCCc2ccncc2)sc2ncnc(Nc3ccc(F)cc3OC(C)C)c12 | Active | Non-Toxic | inhibition of eIF4E phosphorylation (active/not active) (Mus musculus [2]): inactive |
| Cc1c(C(=O)NCC(C)(C)CN(C)C)sc2ncnc(Nc3ccc(F)cc3OC(C)C)c12 | Active | Non-Toxic | inhibition of eIF4E phosphorylation (active/not active) (Mus musculus [2]): inactive |
| COc1cc(F)ccc1Nc1ncnc2sc(C(=O)NCCc3c[nH]cn3)c(C)c12 | Active | Non-Toxic |  |
| COc1cc(F)ccc1Nc1ncnc2sc(C(=O)NC3CCCCC3)c(C)c12 | Active | Non-Toxic |  |
| COC(=O)c1sc2ncnc(Nc3ccc(F)cc3OC(C)C)c2c1C | inactive |  |  |
| Cc1c(C(=O)NC2CCCCC2)sc2ncnc(Nc3ccc(F)cc3OC(C)C)c12 | Active | Non-Toxic |  |
| Cc1c(C(=O)NCCCN(C)C)sc2ncnc(Nc3ccc(F)cc3OC(C)CF)c12 (configuration not stated) | Active | Non-Toxic | inhibition [3]: inactive; inhibition [4]: Active; inhibition of eIF4E phosphorylation (active/not active) (Mus musculus [2]): Active; inhibition (Mus musculus [5]): inactive; inhibition [6]: Active; inhibition [7]: Active; inhibition [8]: 100%; inhibition [9]: Active; inhibition [10]: 50%; inhibition (Mus musculus [11]): inactive; inhibition (MDA-MB-231): Active; inhibition [12]: Active; inhibition [13]: 100%; inhibition [14]: Active; inhibition (Mus musculus [15]): inactive; inhibition [16]: 100%; inhibition (Mus musculus [17]): inactive |
| Cc1c(C(=O)NCCCN(C)C)sc2ncnc(Nc3ccc(F)cc3OC(C)C)c12 | Active |  |  |
| Cc1c(C(=O)NCCCN2CCOCC2)sc2ncnc(Nc3ccc(F)cc3OC(C)C)c12 | Active | Non-Toxic | inhibition of eIF4E phosphorylation (active/not active) (Mus musculus [2]): inactive |
